# The list is not random: actives were taken first. Their share in the collection is about 2.6%.
# SENP1 FRET inh: human SENP1 catalytic domain inhibitors, primary screen, biochemical, FRET, uHTS | inhibition, % at 10 µM | AID 624204, 2012 | 0.21% of 360,000 active | recombinant SENP1 catalytic domain, CyPet-SUMO1-YPet FRET cleavage;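 active = inhibition at least 30% at 10 µM, raw YFP signal under a set limit, fluorescence ratio 0.5 to 1.5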;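 note: 0% = enzyme with DMSO and 100% = no enzyme wells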
#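 Test system: recombinant human SENP1 catalytic domain, His6-tagged / Medium: pH 8 Tris buffer with EDTA, NaCl, BME, BSA, NP40, catalase / Also added: SUMO1 FRET substrate flanked by Cypet and Ypet, 25 nM / Times: 50 min reaction at room temperature / Signal: FRET, CFP and YFP emission / Control set: no-enzyme low control and enzyme-plus-DMSO high control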
# Platelet DG rel: inhibitors of platelet dense granule secretion, primary screen, cell-based, MLPCN, human platelets; human platelet-rich plasma, SFLLRN dense granule ATP release, luminescence; inhibition, %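 (compounds screened at 7.5 µM in platelet-rich plasma)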; 0.22% of 300,000 active; AID 1663, 2009;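 active = mean replicate score, as percent of positive control, at or above 50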
# SENP8 block-1: SENP8 protease inhibitors, primary screen, biochemical, luminescence; Sentrin-specific protease 8 (Homo sapiens), Q96LD8; purified SENP8, Z-RLRGG-aminoluciferin cleavage; inhibition, % at 10 µM; 1.2% of 330,000 active; AID 2540, 2010; in the data active = inhibition above about 50%
# Target sequence (Q96LD8 whole entry, looked up): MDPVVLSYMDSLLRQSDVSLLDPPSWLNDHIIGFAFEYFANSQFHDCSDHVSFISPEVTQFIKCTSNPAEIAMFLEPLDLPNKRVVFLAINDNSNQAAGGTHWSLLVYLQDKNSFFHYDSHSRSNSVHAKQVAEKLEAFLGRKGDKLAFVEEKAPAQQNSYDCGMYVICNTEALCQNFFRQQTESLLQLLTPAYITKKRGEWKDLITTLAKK
# SENP6 inh: SENP6 protease inhibitors, primary screen, biochemical, luminescence, uHTS | AID 2599, 2010 | 1.8% of 330,000 active | Sentrin-specific protease 6 (Homo sapiens), Q9GZR1 | Recombinant SENP6 catalytic domain, aminoluciferin luminescence | inhibition, % at 10 µM;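 active = inhibition above about 50% at the single tested dose, limit read from the data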;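 note: plate controls were DMSO wells with enzyme for no effect and DMSO wells lacking enzyme for full effect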
# SENP8 block-2: human SENP8 protease inhibitors, primary screen, biochemical, fluorescence, Nedd8 protein substrate, uHTS; recombinant SENP8; AID 602440, 2012; inhibition, % at 20 µM; 0.64% of 360,000 active; in the data active = inhibition mostly above about 40%, no sharp cut-off; inactive = mostly below about 27%
# SENP7 block: SENP7 protease inhibitors, primary screen, biochemical, luminescence, uHTS. Sentrin-specific protease 7 (Homo sapiens), Q9BQF6. recombinant SENP7, Z-RLRGG-aminoluciferin luminescence, 40 min. inhibition, % at 5 µM. 1.5% of 330,000 active;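 active = inhibition above about 50% at the single test dose, limit read from the data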;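 note: plate controls were DMSO with enzyme for no effect and no enzyme buffer wells for full effect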
# Target sequence (Q9BQF6 706-1050 limits assumed): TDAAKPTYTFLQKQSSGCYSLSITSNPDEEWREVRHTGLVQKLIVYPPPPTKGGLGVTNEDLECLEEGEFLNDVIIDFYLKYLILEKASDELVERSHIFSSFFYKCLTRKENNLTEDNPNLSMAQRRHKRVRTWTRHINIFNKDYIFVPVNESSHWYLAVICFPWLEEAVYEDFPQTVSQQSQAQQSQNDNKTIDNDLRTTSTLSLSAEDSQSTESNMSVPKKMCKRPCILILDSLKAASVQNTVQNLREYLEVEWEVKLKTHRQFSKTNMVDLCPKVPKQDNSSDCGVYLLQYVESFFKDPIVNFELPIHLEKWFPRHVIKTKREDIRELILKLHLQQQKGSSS
# SENP8 conf: SENP8 protease inhibitors, retest, confirmation, biochemical, luminescence, single concentration; shares compounds with SENP7 block; Recombinant SENP8, Z-RLRGG-aminoluciferin luminescence, 60 min; inhibition, % at 12.5 µM; 40% of 6,200 active; AID 488912, 2010;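 active = mean inhibition across replicates above about 50%, limit read from the data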
# SENP6 conf: SENP6 protease inhibitors, confirmation, biochemical, luminescence, single concentration; inhibition, % at 12.5 µM; 58% of 6,200 active; AID 488915, 2010; recombinant SENP6, Z-RLRGG-aminoluciferin luminescence; shares compounds with SENP7 block
# SENP7 conf: SENP7 protease inhibitors, retest, confirmation, biochemical, luminescence, single concentration. AID 488917, 2010. recombinant SENP7, Z-RLRGG-aminoluciferin luminescence, 40 min. inhibition, % at 12.5 µM. shares compounds with SENP7 block. 69% of 6,200 active
# Casp3 select: caspase-3 protease inhibitors, confirmation, selectivity assay for SENP inhibitor project, biochemical, single concentration. inhibition, % at 12.5 µM. purified caspase-3, Z-DEVD-aminoluciferin luminescence, 60 min. shares compounds with SENP7 block. 60% of 6,200 active;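 active = mean inhibition above about 50%, limit read from the data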;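 note: plate controls were enzyme with DMSO for no effect and wells without caspase-3 for full effect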
# SENP luc ctr: interferes with luciferase luminescence in SENP counter-screen; 39% of 6,200 active; shares compounds with SENP7 block; inhibition, % at 12.5 µM; Pre-incubated SENP8/Z-RLRGG-aminoluciferin, luciferase luminescence interference;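 active = mean inhibition above about 50% when retested at one dose, limit read from the data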;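 note: plate controls were DMSO wells with completed reaction for no effect and substrate without enzyme for full effect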
# Starred values were filed as active, the others as inactive; x = no result shown.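 Rule for the calls, unless noted: active = mean inhibition above about 50% in the one-dose retest (limit read from the data); inactive = the rest.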
SMILES,SENP1 FRET inh,Platelet DG rel,SENP8 block-1,SENP6 inh,SENP8 block-2,SENP7 block,SENP8 conf,SENP6 conf,SENP7 conf,Casp3 select,SENP luc ctr
COc1cccc(C(=O)Nc2ccc3c(c2)C(=O)NC3=O)c1,-2.7,22.4,51.3*,58.0*,-355.2,55.5*,-26.6,34.3,29.0,31.4,-3.5
CCOc1cccc(C(=O)Nc2ccc(NC(=O)c3ccccc3)c(C)c2)c1,0.9,11.1,77.1*,78.0*,26.3,78.1*,12.5,23.8,43.0,86.5*,0.9
Cc1ccc2nc(NC(=O)c3ccc(Br)o3)sc2c1,0.0,1.5,59.7*,72.8*,-226.3,87.1*,35.9,37.7,47.9,43.9,13.9
COC(=O)Nc1nnc(-c2ccncc2)s1,-2.7,-3.4,-2.3,14.4,-261.1,4.0,x,x,x,x,x
Cc1cccc(N(CC(=O)NCC2CCCO2)C(=O)CCC(=O)Nc2nccs2)c1 (stereo not given),0.9,0.9,3.3,20.6,16.0,3.0,x,x,x,x,x
COc1ccc(C2=Nc3ccccc3N(C(=O)c3ccncc3)C2C(=O)NC(C)(C)C)cc1 (stereo not given),-3.0,x,x,x,-81.6,x,x,x,x,x,x
Cn1cc([C@]2(O)C(=O)Nc3ccc(OC(F)(F)F)cc32)c2ccccc21,3.1,x,x,x,12.2,x,x,x,x,x,x
COc1cc2c(C#N)c(N3CCN(C)CC3)nc(N)c2c(N)n1,-53.7,10.5,0.9,58.9*,-274.8,55.2*,-15.7,-3.7,-6.0,-3.3,-13.2
CCc1ccc(NC(=O)CCCN2C(=O)C3CC=CCC3C2=O)cc1 (stereo not given),2.1,-1.4,3.6,-15.3,11.8,-2.9,x,x,x,x,x
Cc1c(C(=O)NCc2cccs2)sc(=O)n1Cc1ccc(S(=O)(=O)N(C)C)cc1,-2.3,x,x,x,-0.4,x,x,x,x,x,x
NC(=O)c1ccsc1NC(=O)c1ccc2c(c1)CCCC2,-11.5,22.4,96.0*,95.8*,-177.5,99.1*,97.3*,97.3*,101.4*,95.5*,67.3*
Cc1[nH]n(C(N)=S)c(=O)c1N=Nc1cccc(C(F)(F)F)c1,3.0,-0.4,81.0*,78.6*,25.3,37.5,-6.2,1.3,7.7,5.0,1.2
NC(=O)C1CCN(S(=O)(=O)c2cc3c4c(c2)CCN4C(=O)CC3)CC1,2.5,0.0,-0.4,-8.1,10.1,0.5,x,x,x,x,x
COc1ccc(-n2nc3ccc(N)cc3n2)cc1Cl,-25.1,5.0,88.1*,85.7*,-307.2,58.5*,39.7,80.9*,95.0*,56.6*,46.0
COc1ccc(-c2nsc3c(N4CCCCC4C)ncnc23)cc1 (stereo not given),0.0,-4.0,81.0*,87.8*,-406.4,77.9*,68.1*,71.3*,76.2*,76.3*,10.8
O=C(OCC(=O)c1cccs1)c1ccccc1,2.2,3.9,71.8*,13.0,14.1,85.9*,85.1*,85.7*,97.1*,91.2*,86.0*
Cc1ccc(Nc2ncnc3c2oc2ccccc23)cc1,1.5,1.2,34.8,66.3*,-283.4,33.3,-7.4,23.0,74.1*,27.7,8.6
O=C(Nc1ccc(N2CCOCC2)cc1)c1cc2ccccc2o1,0.9,8.1,38.5,70.2*,17.3,48.3,11.8,44.9,82.5*,69.3*,16.6
COc1ccc(CCC2=NCCN2C(CC(C)C)c2nc3ccccc3[nH]2)cc1 (stereo not given),2.3,x,x,x,17.3,x,x,x,x,x,x
Fc1ccc(OCc2cc(-c3ccccc3)no2)cc1,2.0,0.7,1.4,5.5,-0.6,19.9,x,x,x,x,x
Cc1ccnc(NC(=O)Nc2cccc(F)c2)n1,3.7,7.1,44.3,28.3,9.1,67.3*,30.4,30.9,57.2*,61.2*,12.0
COc1ccc([C@H]2CC(=O)C=C(c3ccc(O)cc3)C2)cc1OC,-17.7,x,-5.0,6.8,16.3,1.6,x,x,x,x,x
Cc1cc(=O)oc2c3c(cc(OCC(=O)N4CCC[C@H]4C(=O)O)c12)OC(C)(C)CC3,0.2,10.2,-1.5,-3.3,-195.8,4.2,x,x,x,x,x
O=C(N/N=C/c1cc(Br)ccc1O)c1ccncc1,-30.9,-18.0,-2.2,10.6,17.8,6.4,x,x,x,x,x
Cc1ccc(Sc2ncccc2N)cc1,-12.9,0.0,20.2,67.4*,-32.4,25.2,-25.2,-16.0,-12.4,-10.1,-4.5
SMILES,SENP1 FRET inh,Platelet DG rel,SENP8 block-1,SENP6 inh,SENP8 block-2,SENP7 block,SENP8 conf,SENP6 conf,SENP7 conf,Casp3 select,SENP luc ctr
COc1ccccc1CNC(=O)COC(=O)c1ccc(C)c(S(=O)(=O)N2CCCCC2)c1,-0.2,-3.1,-7.5,7.2,-3.3,0.4,x,x,x,x,x
COc1ccc(NC(=O)c2sc(SC)nc2N)cc1,0.0,5.8,22.6,35.4,13.9,51.5*,45.2,40.4,74.4*,63.7*,52.0*
Fc1c(F)c(F)c(CSc2nc3ccccc3[nH]2)c(F)c1F,1.2,-4.6,-4.8,-2.0,26.3,4.4,x,x,x,x,x
O/N=C/c1ccc(OCc2ccccc2)c(Cl)c1,3.1,1.5,64.5*,86.1*,6.7,59.2*,8.3,72.2*,90.3*,40.9,76.3*
Cc1cccc(/C(N)=N/OC(=O)c2ccc3c(c2)OCO3)c1,3.0,64.2*,96.8*,97.8*,6.7,99.6*,99.6*,100.5*,103.3*,98.3*,98.6*
CCCCN(C(=O)C1CC(=O)N(CCc2ccc(OC)c(OC)c2)C1)c1c(N)n(CC(C)C)c(=O)[nH]c1=O (stereo not given),2.0,x,x,x,8.5,x,x,x,x,x,x
O=C(c1ccc(N2CCCCC2)c([N+](=O)[O-])c1)N1CCOCC1,-1.0,1.3,-5.2,2.0,34.0,-1.0,x,x,x,x,x

# Screening data as filed in PubChem BioAssay.
